# Test results reported in paper PMC5061793 (British Journal of Clinical Pharmacology, 2016).
# Entries after “also recorded” stand apart in the source; their conditions may differ.
# Key:
# [1] = test system: patients with mild-to-moderate probable AD; conditions: cited from earlier work
# [2] = Plasma pharmacokinetics after single rising oral doses of BI 409306; assay type: in vivo, human; conditions: for AUC0–∞ ratio of tablet to solution: EM; for Cl F^−1: geometric mean (gCV%)
# Method in brief: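 Healthy males (21–50 y), CYP2C19-genotyped as homozygous EMs or PMs, given single oral doses after a ≥10 h fast: solution 0.5–5 mg, tablets 10–350 mg; PMs given 10 mg, then 100 mg tablet. Tablet/solution crossover at 5 and 50 mg. Plasma sampled −2 h to 24 h (48, 72 h if ≥10 mg). HPLC-MS/MS with isotope-labelled internal standard. Noncompartmental analysis; log-scale ANOVA for formulation and genotype.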
# [3] = Urinary excretion after single oral doses of BI 409306; assay type: in vivo, human; conditions: for fe0–4: urine 0 h to 4 h, geometric mean (gCV%)
# Method in brief: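 Drug amounts were measured by HPLC-MS/MS, giving amounts and fractions excreted per interval. Dose proportionality of Ae0–4 was tested by linear regression in EMs and by a mixed-effects linear model in PMs, with a 95% CI on the slope.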
# [4] = test system: healthy male subjects; test: Safety and tolerability; assay type: in vivo, human
# Method in brief: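 Randomized, double-blind, placebo-controlled single-dose escalation, 3:1 active:placebo (six and two per group). Males 21–50 y, BMI 18.5–29.9 kg m−2, CYP2C19 EMs or PMs, dosed four per day ≥1 h apart, ≥5 days between levels. Monitored AEs, laboratory tests, physical exam, vital signs, cardiac monitoring, 12-lead ECG and 16-item Bond–Lader 100 mm mood VAS. Investigators rated tolerability on a four-point scale. Descriptive statistics.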
# [5] = test system: rat hippocampal slices; conditions: cited from earlier work
# [6] = preclinical studies; cited from earlier work
# [7] = after administration of 50 mg tablets
# [8] = dose levels of 10 mg and 100 mg
# [9] = single oral dose 2 mg sol EM (n = 6)
# [10] = single oral dose 5 mg sol EM (n = 6)
# [11] = single oral dose 5 mg tab EM (n = 6)
# [12] = single oral dose 10 mg tab EM (n = 6)
# [13] = single oral dose 10 mg tab PM (n = 6)
# [14] = single oral dose 50 mg sol EM (n = 8)
# [15] = single oral dose 50 mg tab EM (n = 6)
# [16] = single oral dose 100 mg tab EM (n = 5)
# [17] = single oral dose 100 mg tab PM (n = 6)
# [18] = single oral dose 200 mg tab EM (n = 6)
# [19] = single oral dose 350 mg tab EM (n = 6)
smiles,measurement,setting,value
"C[C@@H]1CN(Cc2ncccn2)C[C@H]1c1nc2c(cnn2C2CCOCC2)c(=O)[nH]1 [PF‐04447943, 6‐[(3S,4S)‐4‐methyl‐1‐(pyrimidin‐2‐ylmethyl)pyrrolidin‐3‐yl]‐1‐(tetrahydro‐2H‐pyran‐4‐yl)‐1,5‐dihydro‐4H‐pyrazolo[3,4‐d]pyrimidin‐4‐one]",incidence of severe AEs,[1],comparable to that with placebo
O=c1[nH]c(Cc2ccccn2)nc2c1cnn2C1CCOCC1 [BI 409306],AUC0–∞ ratio of tablet to solution,"[2]; 5 mg dose, 90% CI: 87.6%, 111%",98.5%
same,ratio (CYP2C19 PM to EM) of Cmax,"[2]; 10 mg dose, 90% CI: 125%, 401%",224%
same,ratio (CYP2C19 PM to EM) of AUC0–∞,"[2]; 10 mg dose, 90% CI: 291%, 843%",496%
same,AUC0–∞ ratio of tablet to solution,"[2]; 50 mg dose, 90% CI: 59.6%, 119%",84.2%
same,ratio (CYP2C19 PM to EM) of Cmax,"[2]; 100 mg dose, 90% CI: 124%, 421%",228%
same,ratio (CYP2C19 PM to EM) of AUC0–∞,"[2]; 100 mg dose, 90% CI: 254%, 677%",415%
same,"reduction of gMean AUC, tablet versus oral solution",[2]; [7],approximately 16%
same,"reduction of gMean Cmax, tablet versus oral solution",[2]; [7],approximately 20%
same,time following dose within which BI 409306 was eliminated,[2]; all DGs,≤ 24 h
same,AUC0–∞ in CYP2C19 PMs compared with EMs,[2]; [8],4.1–5.0 fold
same,Cmax in CYP2C19 PMs compared with EMs,[2]; [8],2.2–2.3 fold
same,Cl F^−1,[2]; single oral dose 0.5 mg sol EM (n = 6),6770 (50.4) ml min^−1
same,Cl F^−1,[2]; [9],5130 (41.3) ml min^−1
same,Cl F^−1,[2]; [10],3490 (27.0) ml min^−1
same,Cl F^−1,[2]; [11],3540 (32.2) ml min^−1
same,Cl F^−1,[2]; [12],5580 (69.8) ml min^−1
same,Cl F^−1,[2]; [13],1120 (35.5) ml min^−1
same,Cl F^−1,[2]; single oral dose 25 mg tab EM (n = 6),3810 (49.4) ml min^−1
same,Cl F^−1,[2]; [14],4130 (42.9) ml min^−1
same,Cl F^−1,[2]; [15],4970 (82.0) ml min^−1
same,Cl F^−1,[2]; [16],3660 (68.5) ml min^−1
same,Cl F^−1,[2]; [17],882 (21.4) ml min^−1
same,Cl F^−1,[2]; [18],2730 (44.4) ml min^−1
same,Cl F^−1,[2]; [19],2350 (17.1) ml min^−1
same,urinary excretion of BI 409306,[3]; CYP2C19 EMs,< 2 % of the dose
same,dose proportionality exponent β of the power model for Ae0–4,"[3]; CYP2C19 EMs, entire dose range, 95% CI: 0.98, 1.12",1.05
same,urinary excretion of BI 409306,[3]; CYP2C19 PMs,up to 2.68 % of the dose
same,fe0–4,[3]; [9],0.483 (46.5) %
same,fe0–4,[3]; [10],0.583 (26.0) %
same,fe0–4,[3]; [11],0.611 (24.2) %
same,fe0–4,[3]; [12],0.461 (60.2) %
same,fe0–4,[3]; [13],1.30 (14.3) %
same,fe0–4,[3]; [14],0.594 (48.1) %
same,fe0–4,[3]; [15],0.523 (56.9) %
same,fe0–4,[3]; [16],0.597 (53.0) %
same,fe0–4,[3]; [17],1.78 (23.3) %
same,fe0–4,[3]; [18],0.676 (48.8) %
same,fe0–4,[3]; [19],0.786 (24.0) %
same,AE: Dizziness,[4]; 2 mg sol EM (n = 6),1 (16.7) n (%)
same,AE: Gastrointestinal disorders,[4]; 2 mg sol EM (n = 6),1 (16.7) n (%)
same,AE: Headache,[4]; 2 mg sol EM (n = 6),1 (16.7) n (%)
same,AE: Nausea,[4]; 2 mg sol EM (n = 6),1 (16.7) n (%)
same,AE: Nervous system disorders,[4]; 2 mg sol EM (n = 6),2 (33.3) n (%)
same,AE: Headache,[4]; 5 mg tab EM (n = 6),1 (16.7) n (%)
same,AE: Nervous system disorders,[4]; 5 mg tab EM (n = 6),1 (16.7) n (%)
same,AE: Diarrhoea,[4]; 10 mg tab PM (n = 6),1 (16.7) n (%)
same,AE: Gastrointestinal disorders,[4]; 10 mg tab PM (n = 6),1 (16.7) n (%)
same,AE: Headache,[4]; 10 mg tab PM (n = 6),2 (33.3) n (%)
same,AE: Nervous system disorders,[4]; 10 mg tab PM (n = 6),2 (33.3) n (%)
same,AE: Cardiac disorders,[4]; 50 mg tab EM (n = 6),1 (16.7) n (%)
same,AE: Extrasystoles,[4]; 50 mg tab EM (n = 6),1 (16.7) n (%)
same,AE: Palpitations,[4]; 50 mg tab EM (n = 6),1 (16.7) n (%)
same,AE: Chromatopsia,[4]; 100 mg tab PM (n = 6),1 (16.7) n (%)
same,AE: Eye disorders,[4]; 100 mg tab PM (n = 6),2 (33.3) n (%)
same,AE: Headache,[4]; 100 mg tab PM (n = 6),2 (33.3) n (%)
same,AE: Nervous system disorders,[4]; 100 mg tab PM (n = 6),2 (33.3) n (%)
same,AE: Photopsia,[4]; 100 mg tab PM (n = 6),1 (16.7) n (%)
same,AE: Presyncope,[4]; 100 mg tab PM (n = 6),1 (16.7) n (%)
same,AE: Headache,[4]; 200 mg tab EM (n = 6),1 (16.7) n (%)
same,AE: Nervous system disorders,[4]; 200 mg tab EM (n = 6),2 (33.3) n (%)
same,AE: Photophobia,[4]; 200 mg tab EM (n = 6),1 (16.7) n (%)
same,AE: Photopsia,[4]; 200 mg tab EM (n = 6),2 (33.3) n (%)
same,AE: Somnolence,[4]; 200 mg tab EM (n = 6),1 (16.7) n (%)
same,AE: Blurred vision,[4]; 350 mg tab EM (n = 6),1 (16.7) n (%)
same,AE: Cardiac disorders,[4]; 350 mg tab EM (n = 6),1 (16.7) n (%)
same,AE: Chromatopsia,[4]; 350 mg tab EM (n = 6),1 (16.7) n (%)
same,AE: Dry mouth,[4]; 350 mg tab EM (n = 6),1 (16.7) n (%)
same,AE: Gastrointestinal disorders,[4]; 350 mg tab EM (n = 6),2 (33.3) n (%)
same,AE: Nausea,[4]; 350 mg tab EM (n = 6),1 (16.7) n (%)
same,AE: Nervous system disorders,[4]; 350 mg tab EM (n = 6),1 (16.7) n (%)
same,AE: Photophobia,[4]; 350 mg tab EM (n = 6),1 (16.7) n (%)
same,AE: Photopsia,[4]; 350 mg tab EM (n = 6),2 (33.3) n (%)
same,AE: Sinus tachycardia,[4]; 350 mg tab EM (n = 6),1 (16.7) n (%)
same,AE: Somnolence,[4]; 350 mg tab EM (n = 6),1 (16.7) n (%)
same,dose up to which generally safe and well tolerated,[4]; CYP2C19 EM healthy male subjects,up to 350 mg
same,subjects with headache,"[4]; CYP2C19 EMs treated with BI 409306, all dose groups",three
same,subjects with photophobia/increased sensitivity to light,"[4]; CYP2C19 EMs, all dose groups",three
same,subjects with photopsia/flashing lights,"[4]; CYP2C19 EMs, all dose groups",five
same,dose up to which generally safe and well tolerated,[4]; CYP2C19 PM healthy male subjects,up to 100 mg
same,subjects with headache,[4]; CYP2C19 PMs treated with BI 409306 (10 mg and 100 mg),four
same,intensity of AEs,[4]; all AEs,mild to moderate
same,"B&L VAS scores: effects on mood, vigilance or stress levels",[4]; data not shown,no clinically relevant effects; also recorded: did not reveal any clinically relevant effects
same,"abnormalities in laboratory results, ECG findings or vital signs",[4]; exception: one episode of transient sinus tachycardia,No relevant abnormalities
same,overall safety and tolerability,"[4]; healthy male subjects, single rising doses",generally safe and well tolerated
same,onset of nervous system and eye disorder AEs after administration,[4]; most frequently reported AEs,20 to 30 min
same,time within which AEs mostly resolved,[4]; nervous system and eye disorders,1 to 2 h
same,serious AEs,"[4]; single doses 0.5–350 mg, EMs and PMs",No serious AEs occurred; also recorded: No serious AEs were reported
same,highest (maximum) tolerated dose,"[4]; single oral dose, CYP2C19 EMs",350 mg
same,synaptic plasticity (LTP),[5],enhancement of LTP
same,memory performance,[6],improved memory performance
